# Rows were chosen to be rich in hits. Some 1.5% of all compounds tested hit in one or more screens of this group.
# C2C12 statin: suppressors of statin myotoxicity in C2C12 myotubes, primary screen, cell-based, single point, plate reader | C2C12 myotubes + simvastatin, ATP luminescence, 48 h; scaled: DMSO 0, geranylgeraniol control 100 | rescue of ATP level, % at 7.49 µM | 330,000 compounds, 0.78% hits;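 active means mean ATP rescue above about 67%, or every replicate alone reaching that limit, limit read from the data, passing the limit was not always enough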;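 further: myotubes were challenged with 10 µM simvastatin during compound exposure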
# Cneo AK release: Cryptococcus neoformans cell lysis inducers, primary screen, AK release luminescence, single concentration; lysis activity, % at 15 µM; 360,000 compounds, 0.2% hits; C. neoformans lysis, adenylate kinase release luminescence, 4 h; normalised: neutral wells 0, clomiphene wells 100;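 active means mean lysis activity across replicates of at least 80%, whatever share of replicates individually reach that level; inactive means mean lysis activity below 80%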
#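 Assay system: log-phase C. neoformans yeast / Quantity: yeast cell density of 5 × 10^6 cells/mL / Medium: fresh YPD growth medium / Compound: single dose / Timing: static 4 h at 37 °C with compound, 1 h detection / Measured by: adenylate kinase release luminescence / Read-out: lysis from increased AK signal / Benchmarks: Clomiphene as positive lysis control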
# Mot1-301 SUMO: yeast Mot1-301 growth rescue at high temperature, primary screen, SUMOylation pathway inhibitor project, S. cerevisiae, ATP luminescence, 38.5C | AID 2716, 2010 | growth rescue, % at 18.8 µM | S. cerevisiae Mot1-301 growth rescue; percent above DMSO median, 100 means doubled | 320,000 compounds, 1% hits;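 active means every valid replicate shows activation above 250% relative to neutral control wells; inactive means the rest, any valid replicate at or below 250%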;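 further: OY570 slx delta 5 strain wells were the positive control but not used for scaling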
# Mot1 SUMO dose: growth restoration of Mot1-301 yeast on galactose, dose response, SUMO pathway inhibitor project, whole organism, S. cerevisiae, ATP luminescence, cherry-picked samples | shares compounds with Mot1-301 SUMO | S. cerevisiae Mot1-301 galactose growth, 24 h; -100 = growth of slx-deleted rescue strain | growth activity, percent, % at 42 µM | 2,300 tested, under 10 active | AID 493004, 2010;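 active means Signal drops as the depositor expects, and the fitted half-maximal dose is no more than ten times the top valid tested dose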;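 further: more negative values mean stronger growth rescue toward the control strain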
# * = called active by the depositor; nt = no result shown.
SMILES,C2C12 statin,Cneo AK release,Mot1-301 SUMO,Mot1 SUMO dose
CCN(CC)C(=O)C1CCCN(c2ccc([N+](=O)[O-])cc2/C=N/NC(=O)c2cccc(Br)c2)C1 (configuration not stated),-9.9,-1.3,648.2*,-0.1
COc1ccc(NC(=O)c2ccc(-n3cncn3)c([N+](=O)[O-])c2)cc1OC,-9.4,-1.0,-8.4,nt
C[C@@H]1CN([C@@H](C)CO)C(=O)Cc2cc(NC(=O)CCC(F)(F)F)ccc2O[C@H]1CN(C)C(=O)Nc1cccc2ccccc12,36.1,nt,nt,nt
CC(=O)c1cc(C)ccc1OC(=O)c1ccco1,8.5,-5.7,429.1*,0.9
O=C(/C=C/c1ccc(Cl)cc1)NCc1ccncc1,0.8,1.3,566.4*,1.2
CCOc1ccc(S(=O)(=O)N2CCN(C(=O)CN3C(=O)NC4(CCCC4)C3=O)CC2)cc1,nt,nt,666.2*,-0.5
Cc1nn(-c2ccccc2)c(N)c1N=Nc1cccc(S(=O)(=O)N2CCOCC2)c1,-27.9,-1.2,386.7*,-0.9
N#C/C(=C/c1ccc(N2CCCCC2)o1)C(=O)Nc1ccc(Cl)cc1,-36.4,-5.3,587.2*,0.4
Cc1cccc(NC(=O)C2CCN(S(=O)(=O)c3cccc4nsnc34)CC2)n1,14.2,-0.9,-14.5,nt
Fc1ccc(N2CCN(C3CCC(c4ccccc4)CC3)CC2)cc1 (configuration not stated),-0.5,0.4,-11.9,nt
Cc1nnc(N=c2ssnc2Cl)o1,44.5,1.6,605.8*,-0.5
Cc1cccc(-c2ccc([C@H]3[C@H]4CN(S(=O)(=O)c5ccccc5C)CCCCN4[C@H]3CO)cc2)c1,nt,-0.5,nt,nt
CCOc1ccccc1C=NNC(=O)C(=O)NN=Cc1ccccc1OCC,-7.9,-1.8,nt,nt
O=C(CCC(F)(F)F)N1CCCC(CO)(CCc2ccccc2)C1 (configuration not stated),6.6,2.5,737.6*,1.1
CCC(=O)N1[C@H](C(=O)Nc2ccccc2)[C@@H](CO)[C@@H]2Cn3c(ccc(C4=CCCC4)c3=O)[C@@H]21,-16.6,-4.5,nt,nt
CCOc1ccc(S(=O)(=O)N2CCN(CC(O)COc3cccc([N+](=O)[O-])c3)CC2)cc1 (configuration not stated),17.2,0.0,588.2*,0.1
Cn1c(=N)c(S(=O)(=O)c2ccc(F)cc2)cc2c(=O)n3ccccc3nc21,9.8,2.0,-10.4,nt
O=C(O)CNS(=O)(=O)Cc1ccccc1,-4.5,0.1,917.5*,-0.7
CC(C)C(=O)NNc1ccccc1,nt,nt,2.5,nt
C[C@@H]1CN([C@H](C)CO)C(=O)c2cc(C#Cc3cccnc3)cnc2O[C@H]1CN(C)C(=O)CC1CC1,-0.5,-0.9,nt,nt
CCC1CCCCN1CCCNC(=O)C1CCC(CNS(=O)(=O)c2c(C)cc(C)cc2C)CC1 (configuration not stated),-26.9,1.1,509.1*,-0.5
c1ccc(COc2ccc(OCCCN3CCCC3)cc2)cc1,nt,-7.9,3.7,nt
CC(C)C#Cc1ccc([C@H]2[C@@H](C#N)N(C(=O)CN(C)C)[C@@H]2CO)cc1,-27.8,0.1,nt,nt
COc1ccccc1NC(=O)N1C[C@H]2[C@@H](c3ccccc31)[C@@H](CO)N2C(=O)C1CC1,7.8,-3.5,nt,nt
O=C(CCc1ccccc1)N1CCN(c2ccc(F)cc2)CC1,nt,nt,7.6,nt
SMILES,C2C12 statin,Cneo AK release,Mot1-301 SUMO,Mot1 SUMO dose
COc1cc(C(c2c(C)[nH][nH]c2=O)c2c(C)[nH][nH]c2=O)cc(OC)c1OC,nt,nt,674.1*,0.0
C[C@H](CO)N1C[C@H](C)[C@H](CN(C)S(=O)(=O)c2ccc(Cl)cc2)Oc2ccc(NS(=O)(=O)c3ccc(Cl)cc3)cc2CC1=O,9.0,2.8,nt,nt
CC(=O)N1CCc2cc(S(=O)(=O)CCC(=O)N3CCN(C(=O)c4ccco4)CC3)ccc21,nt,2.0,436.3*,0.1
COc1ccc2c(c1OC)C(=O)OC2Nc1ccccn1 (configuration not stated),3.3,1.1,nt,nt
Cc1ccc(-n2nnnc2SCC(=O)N2CCCCC2)cc1,-0.6,0.4,-13.1,nt
Cc1cccc(N2CCN(C(=O)CN3C(=O)NC(C)(C)C3=O)CC2)c1C,nt,nt,526.9*,-0.4
CCOC(=O)c1sc2nc(SCC(=O)NCc3ccco3)n(Cc3ccccc3)c(=O)c2c1C,nt,nt,-3.4,nt
CCNc1c([N+](=O)[O-])c(=O)n(CC)c2ccccc12,nt,0.1,-8.1,nt
CC(=O)N(C)C[C@H]1Oc2cc(-c3cccc(F)c3)ccc2S(=O)(=O)N([C@@H](C)CO)C[C@@H]1C,50.7,4.8,nt,nt
C=CCSc1nnc(-c2cccc3ccccc23)o1,2.2,6.5,nt,nt
C/C(CC(=O)NC1CCCCC1)=N\NC(=O)Cc1ccc(-c2ccccc2)cc1,nt,nt,437.0*,-0.1
CCc1ccc(NC(=S)N(Cc2cccc(Br)c2)CC2CCC(C(=O)O)CC2)cc1 (configuration not stated),nt,nt,591.5*,-0.9
COc1ccc(CN(C)C[C@H]2OCCCC[C@H](C)Oc3ccc(NS(=O)(=O)c4ccc(F)cc4)cc3C(=O)N([C@@H](C)CO)C[C@H]2C)cc1,nt,0.2,nt,nt
COc1ccc(S(=O)(=O)N(C)C[C@H]2OCCCC[C@H](C)Oc3ccc(NS(C)(=O)=O)cc3C(=O)N([C@H](C)CO)C[C@@H]2C)cc1,nt,-0.6,nt,nt
O=C(Nc1ccc(F)cc1)N1C[C@H]2[C@@H](c3ccccc31)[C@@H](CO)N2C(=O)c1ccccn1,10.4,4.1,nt,nt
COc1ccc(C(=O)NCC(=O)N2CCCC(C)C2)cc1OC (configuration not stated),nt,nt,269.4,nt
CC1CCN(CCCOc2ccc(OCc3ccccc3)cc2)CC1,nt,-2.9,551.4*,-0.4
NC(=O)CC[C@@H]1NC(=O)[C@H](CO)NC(=O)c2cc([N+](=O)[O-])cc(I)c2NCCCC[C@@H](C(N)=O)NC(=O)[C@H](Cc2ccc(O)cc2)NC1=O,nt,nt,-16.4,nt
CCNC(=O)C[C@H]1CC[C@H]2[C@@H](COc3ccc(NC(=O)Nc4c(C)noc4C)cc3C(=O)N2C)O1,-1.4,-0.8,nt,nt
Cc1ccc(O)c(NC(=O)c2cc(-c3ccc(F)cc3)on2)c1,27.3,-1.5,-2.1,nt
Cc1cc(NCCCn2ccnc2)n2nc(-c3ccc(Cl)cc3)cc2n1,nt,nt,21.3,nt
COc1ccc2c(c1)[C@H]1[C@H](CO2)[C@H](c2ccccc2)[C@]2(C)C(=O)Nc3cc(C)ccc3C(=O)N12,-5.1,0.6,462.6*,-0.6
C[C@@H]1CN([C@H](C)CO)C(=O)c2cc(NC(=O)Cn3cnnn3)ccc2O[C@@H]1CN(C)C,3.2,-0.7,nt,nt

# Assay outcomes from PubChem BioAssay.
